Source: PubChem
Keap1-Nrf2 PPI: Keap1-Nrf2 (human) interaction inhibition. Q14145. Keap1 Kelch-Nrf2 peptide fluorescence polarization, 1536-well. inhibition, % at 9.4 µM. actives 0.15% (n = 340,000); in the data active means inhibition above about 12%; inconclusive means no clear call, values can overlap the other calls; inactive means below about 7.3%;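 further: human Keap1 Kelch domain with fluorescein labeled Nrf2 9mer peptide probe; 0% = neutral control wells and 100% = peptide positive control; higher means more block of Keap1 binding to Nrf2 peptide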
GRK2 inh: inhibitors of human GRK2 displacing RNA aptamer; actives 0.59% (n = 330,000); bead flow cytometry, FAM-aptamer displacement from GRK2; P25098; inhibition of aptamer binding, % at 10 µM;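 active means inhibition of aptamer binding above 40%, roughly 3 SD of noise, on plates passing a quality check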;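 further: median bead fluorescence of bound FAM aptamer so fluorescent compounds give negative values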
EBV gp42 block: blocks Epstein-Barr virus glycoprotein 42 binding | inhibition, % (tested at 21.74 µM) | Fluorescence polarization binding assay, mP read-out | Q1HVG2 | AID 1085 | actives 0.42% (n = 220,000); in the data active means inhibition above about 50%
C-LANA FP: inhibitors of KSHV LANA C-terminal domain DNA binding; inhibition, % at 9 µM; MBP-C-LANA/FAM-LBS DNA binding, fluorescence polarization; actives 0.078% (n = 340,000);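 active means highest replicate inhibition at or above 60% at 9 µM, even if other replicates fall short; inactive means all replicates below 60% inhibition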;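 further: 0% = neutral control wells and 100% = 4 µM acridine orange control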
MEX-5 binding: C. elegans MEX-5 TCR-2 RNA binding activity; Q9XUB2; MEX-5/FITC-TCR2 RNA binding, fluorescence polarization; active compounds read low; activity score (negative = inhibition of binding), % at 10 µM; actives 0.38% (n = 300,000);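 active means inhibition past about -25% in most replicates, and total fluorescence under double the plate's negative control median, limit read from the data; inconclusive means replicates evenly split on the limit, or fluorescence at least double controls; inactive means too little inhibition in most replicates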;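 further: 0% = DMSO and -100% = 5 µM competing unlabeled TCR2 RNA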
Target sequence (Q9XUB2 whole entry, looked up): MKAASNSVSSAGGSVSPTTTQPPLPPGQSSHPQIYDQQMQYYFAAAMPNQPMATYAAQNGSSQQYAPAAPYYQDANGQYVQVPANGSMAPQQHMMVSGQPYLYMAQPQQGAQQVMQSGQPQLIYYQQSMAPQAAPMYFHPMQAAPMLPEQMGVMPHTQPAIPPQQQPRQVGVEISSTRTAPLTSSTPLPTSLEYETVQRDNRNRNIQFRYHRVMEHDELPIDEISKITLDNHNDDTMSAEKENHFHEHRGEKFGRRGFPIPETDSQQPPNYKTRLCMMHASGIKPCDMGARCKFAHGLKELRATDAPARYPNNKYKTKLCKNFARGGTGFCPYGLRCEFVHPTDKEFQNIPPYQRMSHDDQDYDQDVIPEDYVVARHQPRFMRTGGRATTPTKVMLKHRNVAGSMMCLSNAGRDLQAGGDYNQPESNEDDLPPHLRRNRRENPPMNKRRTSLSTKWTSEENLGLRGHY
T cell modulator: modulates CD8 T cell binding to vesicles; 2C CD8+ T cell-vesicle binding, flow cytometry; active compounds read low; response (vesicle binding), % at 7 µM; actives 0.068% (n = 330,000);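 active means response, share of CD8 T cells binding vesicles, and their 90th percentile fluorescence all below set limits, cut at about 80% in these data, passing the limit was not always enough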;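 further: values below 100% mean blocked vesicle binding to the CD8+ T cells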
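Read-out – percent CD8+ FL2 mean versus row control · System – murine 2C transgenic CD8+ T lymphocytes · Times – 1.5 h cell–vesicle binding at 37 °C, then 20 min icy labelling · Control set – naked vesicles low, QL9 vesicles with vehicle high · Detection – cytometric PE anti-B7-1 and Alexa647 anti-CD8 signals after 1% paraformaldehyde fixation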
Keap1 Kelch bind: binds and thermally shifts human Keap1 Kelch domain | actives 8% (n = 400) | shares compounds with Keap1-Nrf2 PPI | Keap1 Kelch thermal shift, delta Tm; active compounds read high | max delta Tm, degrees C; in the data active means max delta Tm above about 0.48 degrees C
Dye-only ctr: counter-screen for Keap1 thermal shift hits: dye-only artifacts | shares compounds with Keap1-Nrf2 PPI | Sypro Orange dye-only thermal melt, no protein, delta Tm; top dose 26 µM | delta Tm, degrees C (test concentration not listed) | 140 tested, under 10 active;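 active means at highest dose tested, delta Tm positive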
* hit, by the source's call. Most compounds without a hit are left out; they make up all but 1.3% or so of the library.

`CCCCOc1[nH]c2nc(-c3ccco3)n(Cc3ccco3)c(=N)c2c1C#N` gave Keap1-Nrf2 PPI 16*, GRK2 inh 26, EBV gp42 block 55*, C-LANA FP 36, MEX-5 binding -1, T cell modulator 213 and Keap1 Kelch bind 0.23.
Cc1cccc(N2C(=O)C(O)=C(C(=O)c3cccs3)C2c2ccc(F)cc2)n1 (stereo unspecified) was read as Keap1-Nrf2 PPI -4, GRK2 inh 0, EBV gp42 block -20, C-LANA FP 0, MEX-5 binding 0 and T cell modulator 238.
For CC1CCN(C(=O)Cn2cc(C(F)(F)F)ccc2=O)c2ccccc2S1 (stereo unspecified) the results were Keap1-Nrf2 PPI 49*, GRK2 inh 2, C-LANA FP 21, T cell modulator 348 and Keap1 Kelch bind -0.1.
COc1ccc(N(Cc2ccccc2)S(=O)(=O)c2cccc(C(=O)Nc3ncccc3C)c2)cc1 was read as Keap1-Nrf2 PPI 22*, GRK2 inh 2, C-LANA FP 9, T cell modulator 390 and Keap1 Kelch bind -0.12.
Screening CCOC(=O)C1CCCN(C(=O)C2c3ccccc3Oc3ccccc32)C1 (stereo unspecified) returned Keap1-Nrf2 PPI 47*, GRK2 inh 0, EBV gp42 block -2, C-LANA FP 119*, MEX-5 binding -7, T cell modulator 270, Keap1 Kelch bind -0.16 and Dye-only ctr -45.
For COc1ccc(S(=O)(=O)NCc2ccc3c(c2)cc(C)n3C)cc1 the results were Keap1-Nrf2 PPI 0, GRK2 inh 0, EBV gp42 block 7, C-LANA FP 1, MEX-5 binding -1 and T cell modulator 367.
Screening Cc1ccccc1OCCC(=O)Nc1cc(S(=O)(=O)N2CCCCC2)ccc1N1CCN(C)CC1 returned Keap1-Nrf2 PPI 54*, C-LANA FP 28 and Keap1 Kelch bind 0.02.
COc1ccc(C2C(C(=O)c3cccs3)=C(O)C(=O)N2c2nncs2)cc1 (stereo unspecified) was read as Keap1-Nrf2 PPI 55*, GRK2 inh 1, EBV gp42 block 133*, C-LANA FP 64*, MEX-5 binding -85*, T cell modulator 220 and Keap1 Kelch bind -0.13.
O=C(NC1(O)C(=O)c2ccccc2C1=O)c1c(Cl)cccc1Cl was read as Keap1-Nrf2 PPI 19*, EBV gp42 block -5, MEX-5 binding 0, T cell modulator 438, Keap1 Kelch bind -0.07 and Dye-only ctr -24.
CCOC(=O)c1ccc(N=NN(C)C)cc1 was read as Keap1-Nrf2 PPI 0, GRK2 inh 0, EBV gp42 block -18, C-LANA FP 1, MEX-5 binding 0 and T cell modulator 874.
`Cc1cc(C)c[n+](-c2[nH]c(=O)sc2/C=N/NC([S-])=Nc2ccccc2)c1` gave Keap1-Nrf2 PPI 26*, GRK2 inh 0, EBV gp42 block 27, C-LANA FP 36, MEX-5 binding -49*, T cell modulator 0, Keap1 Kelch bind -0.05 and Dye-only ctr -27.
CC(=O)Nc1c(N)c2ccccc2oc1=O was read as Keap1-Nrf2 PPI 14*, GRK2 inh 0, EBV gp42 block -6, C-LANA FP 5, MEX-5 binding 2, T cell modulator 210, Keap1 Kelch bind -0.16 and Dye-only ctr -26.
For CCc1ccc[n+](-c2[nH]c(=O)sc2/C=N/NC([S-])=Nc2ccccc2)c1 the results were Keap1-Nrf2 PPI 49*, GRK2 inh 0, EBV gp42 block 66*, C-LANA FP 89*, MEX-5 binding -55*, T cell modulator 0, Keap1 Kelch bind -0.11 and Dye-only ctr -25.
For CC1=C(C(=O)OC2CCCC2)C(c2coc3ccccc3c2=O)C2=C(CC(C)(C)CC2=O)N1 (stereo unspecified) the results were Keap1-Nrf2 PPI -1, GRK2 inh 1, EBV gp42 block 4, C-LANA FP 0, MEX-5 binding 2 and T cell modulator 436.
Screening COc1ccc(OC)c(S(=O)(=O)Nc2ccc(F)cc2)c1 returned Keap1-Nrf2 PPI 12*, GRK2 inh 0, EBV gp42 block -17, C-LANA FP 3, MEX-5 binding 2, T cell modulator 347 and Keap1 Kelch bind -0.08.
